Screening data from PubChem BioAssay.
Compounds with a hit are over-represented: about 1.8% of the library has one in this group of screens.
PERK inhibitor = blocks human PERK kinase | CHO PERK-DD fusion, SEAP luminescence translation reporter | inhibition, % at 5.6 µM | Q9NZJ5 | actives 0.17% (n = 220,000) | AID 1416;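 active means inhibition above the mean inhibition of all tested compounds plus 3 SD, set separately per screening campaign, cut at about 2.9% in these data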;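 further: PERK kinase domain activated by AP20187 dimerizer at 100 nM; 0% = DMSO with dimerizer and 100% = rapamycin at 8.4 µM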
Target sequence (Q9NZJ5 whole entry, looked up, the tested form may be a part): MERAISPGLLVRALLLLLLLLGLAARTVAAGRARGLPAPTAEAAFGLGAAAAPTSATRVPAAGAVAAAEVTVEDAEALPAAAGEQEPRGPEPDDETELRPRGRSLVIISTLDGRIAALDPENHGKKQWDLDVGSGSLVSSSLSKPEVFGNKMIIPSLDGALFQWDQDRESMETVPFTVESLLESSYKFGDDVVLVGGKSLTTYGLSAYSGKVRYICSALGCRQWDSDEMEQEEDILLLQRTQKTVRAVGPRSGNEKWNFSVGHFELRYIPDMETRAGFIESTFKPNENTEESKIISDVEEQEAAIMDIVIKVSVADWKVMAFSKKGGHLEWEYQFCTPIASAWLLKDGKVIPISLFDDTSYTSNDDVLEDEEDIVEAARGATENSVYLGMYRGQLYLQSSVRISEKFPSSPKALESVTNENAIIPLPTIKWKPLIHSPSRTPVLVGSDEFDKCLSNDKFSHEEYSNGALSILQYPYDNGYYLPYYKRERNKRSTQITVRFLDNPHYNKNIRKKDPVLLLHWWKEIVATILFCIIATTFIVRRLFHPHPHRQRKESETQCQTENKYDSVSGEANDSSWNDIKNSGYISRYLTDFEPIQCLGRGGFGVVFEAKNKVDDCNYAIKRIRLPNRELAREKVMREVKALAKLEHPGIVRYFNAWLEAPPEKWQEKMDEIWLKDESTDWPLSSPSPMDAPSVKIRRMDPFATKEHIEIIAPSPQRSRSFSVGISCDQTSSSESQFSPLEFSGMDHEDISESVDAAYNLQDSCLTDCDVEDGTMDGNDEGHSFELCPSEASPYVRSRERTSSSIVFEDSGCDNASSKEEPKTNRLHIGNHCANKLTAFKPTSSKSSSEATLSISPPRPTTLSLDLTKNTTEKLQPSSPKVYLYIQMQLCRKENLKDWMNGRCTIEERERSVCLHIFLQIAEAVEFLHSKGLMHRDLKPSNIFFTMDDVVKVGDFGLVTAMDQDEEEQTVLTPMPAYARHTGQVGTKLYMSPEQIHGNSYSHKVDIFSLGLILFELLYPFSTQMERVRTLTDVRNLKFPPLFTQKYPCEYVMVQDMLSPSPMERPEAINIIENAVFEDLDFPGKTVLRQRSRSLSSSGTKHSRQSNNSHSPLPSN
STAT1 inh = reduces IFN-gamma driven STAT1 reporter signal; NIH 3T3 STAT1-luciferase reporter, luminescence; inhibition, % at 5.5 µM; actives 0.35% (n = 200,000);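 active means inhibition above a set limit, the mean inhibition across all tested compounds plus 3 SD, cut at about 34% in these data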;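 further: 0% = IFN-gamma with DMSO and 100% = IFN-gamma with 300 µM nifuroxazide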
STAT3 blocker = inhibitors of IL-6 induced STAT3 signaling | AID 862 | actives 0.89% (n = 190,000) | inhibition, % at 5.5 µM | U3A cells, IL-6 STAT3-luciferase reporter, luminescence; host cell line lacks STAT1;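 active means inhibition above the mean inhibition across all screened compounds plus 3 SD, cut at about 44% in these data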;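 further: 0% = DMSO only wells and 100% = 100 µM nifuroxazide control wells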
STAT3 activator = STAT3 signaling activation; U3A cells, IL-6 STAT3-luciferase reporter, luminescence; 100% = signal with IL-6 EC80 alone; actives 0.91% (n = 190,000); AID 871; activation (% of control), % at 5.6 µM;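 active means activation above the screen-wide mean of compound activation plus 3 SD, cut at about 130% in these data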;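 further: 0% = background luminescence of wells with medium and substrate only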
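Assay system – human STAT1-deficient U3A cells with stable STAT3-luciferase reporter · Also added – IL-6 (33 ng/mL) · Schedule – compound 1 h, then IL-6 6 h at 37 °C · Technique – reporter luminescence signal · Evaluation – % activation versus median of IL-6-stimulated wells · Benchmarks – IL-6-only wells as 100% reference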
Numbers without * were called inactive; . = no result given.

SMILES	PERK inhibitor	STAT1 inh	STAT3 blocker	STAT3 activator
O=C(NC1CCCCC1)c1ccccc1NC(=O)C1CC(=O)N(c2ccc(Cl)cc2)C1 (stereo not given)	2	3	6	99
Cc1cnc(NC(=O)c2ccc(OCC3CCCO3)cc2)s1 (stereo not given)	0	51*	78*	38
CCN(CC)CCn1c(NC(=O)c2ccc(Cl)cc2)nc2ccccc21	-1	-16	-42	136*
CCC(C)NC(=O)c1cc(Sc2nnc(C)s2)nc2ccccc12 (stereo not given)	-1	10	-8	107
CCN(CC)S(=O)(=O)c1ccc2nc(CCl)[nH]c2c1	1	4	12	97
CC(NC(=O)c1cc(COc2ccc3ncccc3c2)on1)c1ccc(F)cc1 (stereo not given)	-2	.	.	.
Cc1ccc(NC(=O)/C=C/c2ccc(Cl)cc2)nc1	0	-42	-43	140*
CCOC(=O)C1(C)NC(c2cccs2)C2C(=O)N(c3ccc(OC)cc3)C(=O)C21 (stereo not given)	0	6	13	94
COc1ccc(-c2nc(-c3cccc(C)c3)no2)cc1OC	1	-46	6	98
Cn1c(=O)c2ncn(CC(=O)N=Nc3c(O)[nH]c4ccccc34)c2n(C)c1=O	1	-2	-7	110
Cc1ccc(C(=O)/C=C2\NCCNC2=O)cc1	0	-33	11	93
CN1C(=O)SC(Nc2cccc3ccccc23)C1=O (stereo not given)	0	-2	5	99
Fc1ccc(-c2cn3cc(C(F)(F)F)cc(Cl)c3n2)cc1	0	-43	-75	174*
CCCCn1cc([N+](=O)[O-])nc1C	2	.	.	.
O=C(CN1C(=O)NC2(CCCCC2)C1=O)Nc1ccc2c(c1)CCC2	1	-22	-34	134*
CC(C)C(=O)NNc1ccc(C(F)(F)F)cn1	3.6*	.	.	.
COc1ccc(N(CCCN2C(=O)c3cccc4cccc(c34)C2=O)C(=O)c2cccc(OC)c2)cc1	0	1	20	86
O=C1c2ccccc2C(=O)N1CCOc1ccccc1	1	-40	-44	138*
O=C(CN1CCOCC1)N/N=C/c1cc2ccccc2nc1Cl	1	-1	12	96
CCOc1ccc(OCc2cccc(C(=O)N3CCCCCC3)c2)cc1	0	71*	80*	33
CN(C)c1nc(N)nc(-c2nc3ccccc3s2)n1	1	-38	-95	180*
COC(=O)c1ccc(COc2ccc(/C=N/Nc3cccc(C(=O)O)c3)cc2)cc1	2	.	.	.
COCCn1c(C)cc(C(=O)CSc2nnc(C)s2)c1C	0	39*	92*	26
O=C(O/N=C\c1ccc(N2CCCCC2)c([N+](=O)[O-])c1)c1ccc(Cl)cc1Cl	3.0*	3	3	104
COc1cc(/C=C2/S/C(=N/S(=O)(=O)Cc3ccccc3)NC2=O)c([N+](=O)[O-])cc1OC	3.0*	.	.	.
SMILES	PERK inhibitor	STAT1 inh	STAT3 blocker	STAT3 activator
Cc1nc2c(ccc3nc(NC(=O)C4CC4)sc32)s1	0	-61	-67	157*
COc1ccc(-n2ncc3c(N4CCCCC4)ncnc32)cc1	1	72*	107*	13
CSc1nsc(N/N=C/c2ccc3c(c2)OCO3)c1C#N	0	-54	14	94
c1ccc(-c2noc(-c3cccc4ccccc34)n2)cc1	1	-46	-100	192*
Cc1ccc(NC(=O)c2cc3ccccc3oc2=O)cc1S(=O)(=O)N(C)C	0	58*	100*	20
CCSc1nnc(NC(=O)c2cc(-c3ccccc3O)n[nH]2)s1	3.8*	.	.	.
CN=C1SC(CC(=O)Nc2cccc(C(F)(F)F)c2)C(=O)N1C (stereo not given)	1	-2	9	94
COc1ccc(S(=O)(=O)Nc2cc(Sc3ncn[nH]3)c(O)c3ccccc23)cc1	-1	12	-25	119
O=C(COC(=O)c1cccnc1Cl)NCCC1=CCCCC1	2	-2	1	108
Cc1ccc(C)c(Cc2c(C)nc(C)[nH]c2=O)c1	1	2	-7	104
CCOc1ccc(-n2c(SCC(N)=O)nc3c([nH]c4ccccc43)c2=O)cc1	0	6	-37	134*
c1ccc(Cc2nn3c(COc4ccccc4)nnc3s2)cc1	0	-9	-34	134*
CN(CC(=O)Nc1nc2ccccc2s1)S(=O)(=O)c1ccc(Br)cc1	-1	-10	-40	134*
COc1cc(NC(=O)C2CCCC2)c(OC)cc1Cl	0	3	24	84
Cc1n[nH]c(=O)nc1NCCN(C)C	3.5*	4	1	102
Cc1ccc(-n2nc(C)cc2NC(=O)CC#N)cc1	1	6	7	99
NS(=O)(=O)c1ccc(NC(=O)C(Sc2ccccc2)c2ccccc2)cc1 (stereo not given)	0	-2	-1	99
CCOC(=O)CS(=O)(=O)c1nc(-c2ccccc2)cc(C(F)(F)F)n1	-1	43*	18	88
CC(C(=O)OCC(=O)Nc1cccc(S(=O)(=O)N2CCOCC2)c1)N1C(=O)c2ccccc2C1=O (stereo not given)	0	-5	-5	113
COc1ccc(C(=O)NCC(=O)OCc2csc(-c3ccccc3)n2)cc1	0	1	3	97
CC(=O)Oc1c(C)cc(Cl)cc1C(=O)Nc1ccc([N+](=O)[O-])cc1Cl	1	3	46*	63
Cc1nn(C(=O)c2cc3sccc3[nH]2)c(C)c1C	0	-41	-50	143*
C/C(=N\OC(=O)c1ccccc1F)c1nccs1	3.4*	6	9	101
O=c1cc(-c2cccc(F)c2)[nH]c2ccccc12	0	-9	-43	133*
CCOc1ccc(NC(=O)Nc2ccc3nsnc3c2)cc1	1	-29	14	90
SMILES	PERK inhibitor	STAT1 inh	STAT3 blocker	STAT3 activator
COc1ccc(C)cc1N(C(=O)c1ccccc1F)c1nc2ccccc2s1	0	2	-28	124
CCc1ccc(/C=N/N2CCN(c3ccccn3)CC2)cc1	0	.	.	.
Cc1nonc1C1CCCN1C(=O)c1cc(COc2ccc(F)cc2F)on1 (stereo not given)	2	-78	-11	114
N#CC(C#N)=C1C=CC=CN1/C(=C\c1ccccc1Cl)C(=O)c1ccccc1	0	35*	13	95
CCC(=O)Nc1nc2ccc3sc(C)nc3c2s1	0	-79	-14	116
Cc1c(-c2ccccc2)nc2ccccc2c1C(=O)NCc1cccs1	0	3	-15	112
COc1ccc(C)cc1N(C(=O)c1cccc(F)c1)c1nc2ccccc2s1	0	-5	-35	134*
CC1=NC(=O)C(N=Nc2ccccc2C)N1c1ccccc1 (stereo not given)	1	-6	-4	106
Cc1ccc(S(=O)(=O)NCCCN(C)C)cc1	3.2*	11	-5	105
Cc1cccc(-c2noc(-c3ccc4c(c3)OCO4)n2)c1	0	16	69*	43
O=C(Nc1ccc(S(=O)(=O)N2CCCC2)cc1)c1ccc(OCC2CCCO2)cc1 (stereo not given)	1	7	39	70
